Assay [1] in a line: Antioxidant activity assessed as ABTS radical scavenging activity after 6 mins. The format is functional.
For assay [2], the system named is Radical scavenging activity. In words: Antioxidant activity assessed as DPPH free radical scavenging activity after 30 mins by spectrophotometric analysis. The class given is functional. In outline: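 Serial dilutions of compound (100 to 3.125 µg/mL) mixed 1:1 with 0.2 mmol/L DPPH in ethanol; ethanol blank, BHT control. A515 read after 0.5 h at 25 °C; IC50 = concentration giving 50% DPPH scavenging; three replicates, mean ± SD.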
For orientation: DPPH is a stable violet radical that fades when it is reduced.

Assay [3] can be described thus: Antioxidant activity assessed as ferric ion reducing activity using ferric-TPTZ by measuring concentration of compound with antioxidant capacity equivalent to ferrous sulfate at 0.5 mmol/L by FRAP assay. The format is functional.
Another assay has as its system Liver. In words: Antioxidant activity in KM mouse liver microsomes assessed as inhibition of lipid peroxidation after 60 mins. The format is functional, Microsome. The conditions noted are these: for IC50: 1 h; for inhibition: Microsome. In outline: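 Liver microsomes from adult male KM mice (8–12 weeks), protein by Bradford, used at 0.67 mg protein/mL with compounds at varying concentrations, 10 mM FeSO₄ and 0.1 mM ascorbic acid in 0.2 M potassium phosphate pH 7.4; 37 °C, 60 min. Stopped with 20% TCA plus 0.67% TBA, heated 100 °C 15 min, centrifuged; MDA-TBA read at 535 nm.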

A short description of assay [4]: Antioxidant activity against AAPH-induced DNA breakage in Escherichia coli pBR322 at 100 uM after 1 hr using ethidium bromide staining by agarose gel electrophoresis analysis. The class given is functional. In outline: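 Plasmid pBR322 DNA (4 µg/mL final) exposed to AAPH (4 mM final) in phosphate buffer (8.1 mM Na₂HPO₄, 1.9 mM NaH₂PO₄, 10.0 mM EDTA), 25 µL total; samples and Trolox standard added at 100 µM in DMSO; 37 °C, 1 h. Strand breakage resolved on 1% agarose gel in Tris-acetate-EDTA, 60 V, 100 min.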

Activity calls are given as the source filed them. The calls are words filed in the database; no cut-off is given here.

In general, IC50 refers to the concentration that inhibits the measured activity by half.

For the molecule `Fc1cccc(NCn2nc(-c3ccc4c(c3)OCCO4)oc2=S)c1`, the IC50 in assay [1] came out at 6.62 µM; in assay [2] it was 35.6 µM. In addition, the Activity in assay [3] is 398 µM.
For `S=c1oc(-c2ccc3c(c2)OCCO3)nn1CNC1CCCCC1`, in that order: 18.4 µM, 94.4 µM and more than 1000 µM.
On to `S=c1oc(-c2ccc3c(c2)OCCO3)nn1CNc1cc(Cl)ccc1Cl`, for which the IC50 in assay [1] is 5.42 µM; in assay [2] it was 35.1 µM. For the same molecule, the Activity in assay [3] is 899 µM.
In the case of `Cc1c(C)c2c(c(C)c1O)CCC(C)(C(=O)O)O2` (stereo not given) [TROLOX], the IC50 in assay [1] was 6.19 µM; in assay [2], 30.2 µM; with Liver it was 183 µM. Also, the Activity in assay [3] stood at 294 µM.
Take `Fc1cccc(F)c1NCn1nc(-c2ccc3c(c2)OCCO3)oc1=S`: the IC50 in assay [1] was 3.32 µM; in assay [2], 21.8 µM. Also, the inhibition entry in the assay with Liver is “Active”. Moreover, the Activity in assay [3] came out at 268 µM. For the same molecule, the outcome in assay [4] was Active.
Regarding `Cc1ccc(NCn2nc(-c3ccc4c(c3)OCCO4)oc2=S)cc1`, the IC50 in assay [1] amounted to 5.7 µM; in assay [2], 25.2 µM. Besides, the Activity in assay [3] is 434 µM.
As for `COC(=O)c1ccc2c(c1)OCCO2`, the IC50 in assay [1] was 13.8 µM; in assay [2], 87.4 µM. The Activity in assay [3] is more than 1000 µM.
On the same counts, the results for `FC(F)(F)c1ccccc1NCn1nc(-c2ccc3c(c2)OCCO3)oc1=S` are 9.22 µM, 68.3 µM and more than 1000 µM.
As for `S=c1oc(-c2ccc3c(c2)OCCO3)nn1CNc1cccc(Cl)c1`, the IC50 was 6.22 µM in assay [1] and 22.8 µM in assay [2]. Besides, the Activity in assay [3] was determined as 846 µM.
For `Cc1cc(C(C)(C)C)c(O)c(C(C)(C)C)c1` [BUTYLATED HYDROXYTOLUENE], in that order: 7.57 µM, 43.8 µM and 546 µM.
`S=c1oc(-c2ccc3c(c2)OCCO3)nn1CNc1ccc(Br)cc1`: the results for the IC50 in assay [1] and in assay [2] were 14.7 µM and 71.3 µM, respectively. Further, the Activity in assay [3] stood at 531 µM.
Consider `S=c1oc(-c2ccc3c(c2)OCCO3)nn1CNc1ccc(Br)cc1Br`, for which the half-maximal inhibitory concentration (IC50) stood at 6.41 µM in assay [1] and 35.9 µM in assay [2]. In addition, in assay [3], the Activity is more than 1000 µM.
Consider `Fc1ccc(NCn2nc(-c3ccc4c(c3)OCCO4)oc2=S)cc1`, for which the IC50 in assay [1] is 6.48 µM; in assay [2], 29.3 µM. Moreover, the Activity in assay [3] came out at 300 µM.
With `Cc1ccccc1NCn1nc(-c2ccc3c(c2)OCCO3)oc1=S`, the 50% inhibitory concentration (IC50) is 3.45 µM in assay [1] and 36.3 µM in assay [2]. For the same molecule, the inhibition result in the assay on Liver was “Active”. The Activity in assay [3] was 292 µM. In addition, the result in assay [4] was Active.
For the molecule `COc1ccccc1NCn1nc(-c2ccc3c(c2)OCCO3)oc1=S`, the IC50 in assay [1] was 6.3 µM; in assay [2] it was 28.6 µM. Further, in assay [3], the Activity turned out to be 335 µM.
Take `O=[N+]([O-])c1cccc(NCn2nc(-c3ccc4c(c3)OCCO4)oc2=S)c1`: the half-inhibitory concentration (IC50) came to 8.87 µM in assay [1] and 38.3 µM in assay [2]. Besides, the inhibition entry with Liver was “Active”. Moreover, the Activity in assay [3] is more than 1000 µM. Moreover, in assay [4], the outcome was Active.
Take `Fc1ccccc1NCn1nc(-c2ccc3c(c2)OCCO3)oc1=S`: the IC50 was found to be 6.39 µM in assay [1] and 37.3 µM in assay [2]. In addition, the Activity in assay [3] was 522 µM.
Turning to `Fc1cc(NCn2nc(-c3ccc4c(c3)OCCO4)oc2=S)cc(F)c1F`, the IC50 in assay [1] came to 2.92 µM; in assay [2], 19.6 µM; in the assay on Liver, 110 µM. Besides, the Activity in assay [3] is 240 µM. Further, the outcome in assay [4] was Active.
In the case of `S=c1oc(-c2ccc3c(c2)OCCO3)nn1CNc1ccccc1`, the IC50 was 5.14 µM in assay [1] and 32.6 µM in assay [2]. In addition, the inhibition entry in the assay with Liver was “Active”. The Activity in assay [3] came to 735 µM. The outcome in assay [4] was Active.
For `S=c1oc(-c2ccc3c(c2)OCCO3)nn1CNc1cccc(Br)c1`, the half-inhibitory concentration (IC50) in assay [1] was found to be 10.8 µM; in assay [2], 51 µM. Besides, the Activity in assay [3] was more than 1000 µM.
As for `COc1ccc(NCn2nc(-c3ccc4c(c3)OCCO4)oc2=S)cc1`, the half-maximal inhibitory concentration (IC50) in assay [1] was determined as 5.83 µM; in assay [2], 31.8 µM. In assay [3], the Activity turned out to be 493 µM.
For `S=c1oc(-c2ccc3c(c2)OCCO3)nn1CNc1ccc(Cl)cc1Cl`, in that order: 8.71 µM, 43.5 µM and 593 µM.
As to `FC(F)(F)c1cc(NCn2nc(-c3ccc4c(c3)OCCO4)oc2=S)cc(C(F)(F)F)c1`, the IC50 in assay [1] came out at 9.32 µM; in assay [2], 89.3 µM. In addition, the Activity in assay [3] is more than 1000 µM.
As for `O=[N+]([O-])c1ccc(NCn2nc(-c3ccc4c(c3)OCCO4)oc2=S)c(Cl)c1`, the IC50 in assay [1] is 8.66 µM; in assay [2] it was 83.4 µM. For the same molecule, in the assay on Liver, the inhibition entry was “Active”. In addition, the Activity in assay [3] was more than 1000 µM. In addition, the outcome in assay [4] was Active.
With `CCOc1ccccc1NCn1nc(-c2ccc3c(c2)OCCO3)oc1=S`, the figures for the IC50 in assay [1] and in assay [2] were 5.28 µM and 22.4 µM, respectively. Moreover, the Activity in assay [3] is 422 µM.
For `S=c1oc(-c2ccc3c(c2)OCCO3)nn1CNc1ccc(Cl)c(Cl)c1`, the IC50 worked out at 6.84 µM in assay [1] and 36.2 µM in assay [2]. Besides, in assay [3], the Activity was determined as 763 µM.
`S=c1oc(-c2ccc3c(c2)OCCO3)nn1CNc1ccccc1Cl`: the half-inhibitory concentration (IC50) in assay [1] was 7.23 µM; in assay [2] it was 30.5 µM. Besides, the Activity in assay [3] was determined as 532 µM.
On the same counts, the results for `S=c1[nH]nc(-c2ccc3c(c2)OCCO3)o1` are 10.6 µM, 63.9 µM and 612 µM.
Consider `S=c1oc(-c2ccc3c(c2)OCCO3)nn1CNc1ccc(Cl)cc1`, for which the concentration for half-maximal inhibition (IC50) in assay [1] was determined as 7.27 µM; in assay [2], 31.3 µM. The Activity in assay [3] is 584 µM.
With `O=[N+]([O-])c1ccc(NCn2nc(-c3ccc4c(c3)OCCO4)oc2=S)cc1`, the results for the 50% inhibitory concentration (IC50) in assay [1] and in assay [2] were 9.95 µM and 47.8 µM, respectively. Further, the Activity in assay [3] was more than 1000 µM.
In the case of `S=c1oc(-c2ccc3c(c2)OCCO3)nn1CNc1ccccc1Br`, the half-maximal inhibitory concentration (IC50) was determined as 12.7 µM in assay [1] and 36.1 µM in assay [2]. Further, in assay [3], the Activity is 440 µM.
For `CCCCCCCCCCCCCCCCNCn1nc(-c2ccc3c(c2)OCCO3)oc1=S`, in that order: 22.9 µM, 108 µM and more than 1000 µM.
Turning to `O=[N+]([O-])c1ccccc1NCn1nc(-c2ccc3c(c2)OCCO3)oc1=S`, the IC50 came to 10.9 µM in assay [1] and 47.8 µM in assay [2]. Besides, the inhibition result in the assay on Liver was “Active”. Moreover, in assay [3], the Activity is more than 1000 µM. Besides, the outcome in assay [4] was Active.
Turning to `S=c1[nH]nc(-c2ccccc2)o1`, the 50% inhibitory concentration (IC50) came out at 10.9 µM in assay [1] and 89.8 µM in assay [2]. Moreover, the Activity in assay [3] is more than 1000 µM.
On the same counts, the results for `FC(F)(F)c1cccc(NCn2nc(-c3ccc4c(c3)OCCO4)oc2=S)c1` are 7.62 µM, 35.5 µM and more than 1000 µM.

These data come from ChEMBL document CHEMBL2434867, “Synthesis and antioxidant activity of novel Mannich base of 1,3,4-oxadiazole derivatives possessing 1,4-benzodioxan” (Bioorg Med Chem, 2013).
